Calls of active or inactive are those of the source. No cut-off for these calls is given here.
Legend:
Assay type in all cases: nucleic-acid assay
Nucleic Acid [1] = assay: Binding affinity to duplex DNA by isothermal titration calorimetry
Outline: (§1)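 ITC: ligand at 200 µM in Tris/K+ buffer injected into DNA at 20 µM in the same buffer, every 300 s, 29 injections. Heats of dilution were measured by injection into buffer and subtracted. The first injection was discarded. ΔH was from a single-site fit of heat per mole against molar ratio.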

Nucleic Acid [2] = assay: Binding affinity to duplex DNA by two site-mode surface plasmon resonance analysis
Outline: (§2)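 SPR: 5′-biotinylated DNA captured on a streptavidin chip (350–400 RU), with a blank reference cell. Ligand series from 1 nM to 1 µM injected at 25 µL/min for 5 min to steady state, then 5 min dissociation. Surface regenerated with 10 mM glycine pH 2.5. Steady-state RU was converted using predicted RUmax. Values are the mean of two experiments.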

Nucleic Acid [3] = assay: Binding affinity to c-myc quadruplex DNA by two site-mode surface plasmon resonance analysis; outline: as §2
Nucleic Acid [4] = assay: Binding affinity to Tel22 G-quadruplex DNA by two site-mode surface plasmon resonance analysis; outline: as §2
Nucleic Acid [5] = assay: Binding affinity to c-myc quadruplex DNA by circular dichroism analysis
Outline: (§3)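 CD spectra were recorded at 25 °C in 50 mM KCl with 4 µM single-strand quadruplex, 1 cm quartz cuvette, scan 50 nm/min, response 1 s. Ligand was titrated at increasing ligand:quadruplex ratios, and induced CD in the ligand absorbance region was assessed qualitatively.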

Nucleic Acid [6] = assay: Binding affinity to Tel22 G-quadruplex DNA at 3:1 compound to DNA ratio by circular dichroism analysis; outline: as §3
Nucleic Acid [7] = assay: Binding affinity to duplex DNA at 6:1 compound to DNA ratio by UV-spectrometer
Outline: (§4)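 UV thermal denaturation in 1 cm quartz cuvettes; DNA at 2–3 µM single strand in HEPES buffer (50 mM KCl). Compound:DNA ratios 0:1 to 6:1. Absorbance followed versus temperature at 295 nm for Tel22 and 260 nm for the AATT hairpin duplex. ΔTm is the average of two independent trials, reproducible within 0.5 °C.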

Nucleic Acid [8] = assay: Binding affinity to Tel22 G-quadruplex DNA at 4:1 compound to DNA ratio by UV-spectrometer; outline: as §4
Nucleic Acid [9] = assay: Binding affinity to Tel22 G-quadruplex DNA at 2:1 compound to DNA ratio by UV-spectrometer; outline: as §4
Nucleic Acid [10] = assay: Binding affinity to Tel22 G-quadruplex DNA at 6:1 compound to DNA ratio by UV-spectrometer; outline: as §4
Nucleic Acid [11] = assay: Binding affinity to c-myc quadruplex DNA by mass spectrometry
Outline: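 ESI-MS: c-myc DNA dialyzed against 50 mM ammonium acetate pH 7.2. Samples of 25–30 µM DNA with ligand at 0:1 to 4:1 molar ratios, infused directly at 5 µL/min. Capillary 2200 V, cone 30 V, desolvation 70 °C, source 100 °C. Spectra were collected for 10 min, with the last 2 min analyzed.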

Nucleic Acid [12] = assay: Binding affinity to c-myc quadruplex DNA by isothermal titration calorimetry; outline: as §1
Nucleic Acid [13] = assay: Binding affinity to Tel22 G-quadruplex DNA by isothermal titration calorimetry; outline: as §1

| Structure (SMILES) | Activity (Nucleic Acid [1]) | Activity (Nucleic Acid [2]) | Kb (Nucleic Acid [3]) | Kb (Nucleic Acid [4]) | Activity (Nucleic Acid [5]) | Activity (Nucleic Acid [6]) | ΔTm (Nucleic Acid [7]) | ΔTm (Nucleic Acid [8]) | ΔTm (Nucleic Acid [9]) | ΔTm (Nucleic Acid [10]) | Activity (Nucleic Acid [11]) | Activity (Nucleic Acid [12]) | Activity (Nucleic Acid [13]) |
| --- | --- | --- | --- | --- | --- | --- | --- | --- | --- | --- | --- | --- | --- |
| CC1(C)C(/C=C/C(Cl)=C/C=C2/N(CCC[N+](C)(C)C)c3ccccc3C2(C)C)=[N+](CCC[N+](C)(C)C)c2ccccc21 | – | inactive | 0.6 ×10⁶ /M | 0.08 ×10⁶ /M | – | – | 2.8 °C | 12.2 °C | 4.6 °C | 13.2 °C | – | – | – |
| CC1(C)C(/C=C/C(Cl)=C/C=C2/N(CCC[N+](C)(C)C)c3ccc(Cl)cc3C2(C)C)=[N+](CCC[N+](C)(C)C)c2ccc(Cl)cc21 | – | inactive | 0.23 ×10⁶ /M | 0.08 ×10⁶ /M | – | – | 2.3 °C | 15 °C | 7 °C | 19 °C | – | – | – |
| CC1(C)C(/C=C/C(Cl)=C/C=C2/N(CCC[N+](C)(C)C)c3ccc(Br)cc3C2(C)C)=[N+](CCC[N+](C)(C)C)c2ccc(Br)cc21 | – | inactive | 0.2 ×10⁶ /M | 0.05 ×10⁶ /M | – | – | 2.5 °C | 16 °C | 9 °C | 21 °C | – | – | – |
| CC1(C)C(/C=C/C(Br)=C/C=C2/N(CCC[N+](C)(C)C)c3ccc(Cl)cc3C2(C)C)=[N+](CCC[N+](C)(C)C)c2ccc(Cl)cc21 | – | inactive | 0.25 ×10⁶ /M | 0.13 ×10⁶ /M | – | – | 1.8 °C | 17 °C | 8 °C | 20 °C | – | – | – |
| CC1(C)C(/C=C/C=C/C=C2/N(CCC[N+](C)(C)C)c3ccc(Cl)cc3C2(C)C)=[N+](CCC[N+](C)(C)C)c2ccc(Cl)cc21 | – | inactive | inactive | inactive | – | – | 0.5 °C | 8.9 °C | 3.1 °C | 13.2 °C | – | – | – |

Further lines, results first:

| Activity (Nucleic Acid [1]) | Activity (Nucleic Acid [2]) | Kb (Nucleic Acid [3]) | Kb (Nucleic Acid [4]) | Activity (Nucleic Acid [5]) | Activity (Nucleic Acid [6]) | ΔTm (Nucleic Acid [7]) | ΔTm (Nucleic Acid [8]) | ΔTm (Nucleic Acid [9]) | ΔTm (Nucleic Acid [10]) | Activity (Nucleic Acid [11]) | Activity (Nucleic Acid [12]) | Activity (Nucleic Acid [13]) | Structure (SMILES) |
| --- | --- | --- | --- | --- | --- | --- | --- | --- | --- | --- | --- | --- | --- |
| inactive | inactive | 3.6 ×10⁶ /M | 0.59 ×10⁶ /M | Active | Active | 1.1 °C | 15.6 °C | 2.5 °C | – | – | – | – | CC1(C)C(/C=C/C=C/C=C2/N(CCC[N+](C)(C)C)c3ccc(Br)cc3C2(C)C)=[N+](CCC[N+](C)(C)C)c2ccc(Br)cc21 |
| inactive | inactive | 2 ×10⁶ /M | 0.06 ×10⁶ /M | Active | Active | 1.2 °C | 16.2 °C | 8 °C | 20.3 °C | – | – | – | CC1(C)C(/C=C/C(Br)=C/C=C2/N(CCC[N+](C)(C)C)c3ccc(Br)cc3C2(C)C)=[N+](CCC[N+](C)(C)C)c2ccc(Br)cc21 |
| inactive | inactive | 0.07 ×10⁶ /M | 0.74 ×10⁶ /M | – | – | 0.1 °C | 11.6 °C | 4.6 °C | 15.6 °C | Active | Active | Active | CC1(C)C(/C=C/C(Br)=C/C=C2/N(CCC[N+](C)(C)C)c3ccccc3C2(C)C)=[N+](CCC[N+](C)(C)C)c2ccccc21 |
| – | inactive | 0.07 ×10⁶ /M | 0.17 ×10⁶ /M | Active | Active | 0 °C | 4.6 °C | 2.1 °C | 8.7 °C | Active | – | – | CC1(C)C(/C=C/C=C/C=C2/N(CCC[N+](C)(C)C)c3ccccc3C2(C)C)=[N+](CCC[N+](C)(C)C)c2ccccc21 |

— ChEMBL document CHEMBL2203084, “Halogenated pentamethine cyanine dyes exhibiting high fidelity for G-quadruplex DNA” (Bioorg Med Chem, 2012)
